ChEMBL document CHEMBL1152662, “Synthesis and biological evaluation of novel 2-(substituted phenylaminocarbonylmethylthio)-6-(2,6-dichlorobenzyl)-pyrimidin-4(3H)-ones as potent HIV-1 NNRTIs” (Bioorg Med Chem, 2009)

How the values were obtained:
[1] = tested on: Human immunodeficiency virus 1; experiment: Antiviral activity against HIV1 3B infected in human MT4 cells assessed as inhibition of virus-induced cytopathic effect after 5 days by MTT assay; format: functional, organism-based; settings: Human immunodeficiency virus 1, 3B, MT4, 120 h
Outline: (§1)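 Compounds added at start in triplicate wells (stocks at 10× final) as serial fivefold dilutions; MT-4 cells at 6 × 10⁵ cells/mL infected with HIV-1 IIIB or HIV-2 ROD. Viability read by MTT 5 days post-infection at 540 and 690 nm, median OD of three wells. EC50 is the concentration giving 50% protection against virus-induced cytotoxicity.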

[2] = Selectivity index, ratio of CC50 for mock-infected human MT4 cells to EC50 for HIV1 3B infected in human MT4 cells; format: toxicity, cell-based; settings: read-out: Ratio CC50/EC50
Outline: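 Selectivity index calculated as CC50 over EC50, both from 5-day MTT viability readings in MT-4 cells, mock-infected or HIV-1 IIIB-infected, run in parallel triplicate wells.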

[3] = Cytotoxicity against mock-infected human MT4 cells after 5 days by MTT assay; format: cell-based
Outline: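 Mock-infected MT-4 cells (6 × 10⁵ cells/mL) exposed in triplicate to serial fivefold dilutions, added at start from stocks at 10× final concentration. Viability measured by MTT after 5 days, absorbance at 540 and 690 nm, median OD of three wells. CC50 is the concentration lowering OD540 of mock-infected control by 50%.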

[4] = tested on: Human immunodeficiency virus 2; experiment: Antiviral activity against HIV2 ROD infected in human MT4 cells assessed as inhibition of virus-induced cytopathic effect after 5 days by MTT assay; format: functional, organism-based; settings: Human immunodeficiency virus 2, ISOLATE ROD, MT4, 120 h; outline: as §1

Row | Compound | EC50 [1] | selectivity ratio [2] | CC50 at 120 h [3] | EC50 [4]
1 | O=C(CSc1nc(Cc2c(Cl)cccc2Cl)cc(=O)[nH]1)Nc1ccc(F)c(F)c1 | > 274 µM | ≥ 1 | > 274 µM | > 274 µM
2 | O=C(CSc1nc(Cc2c(Cl)cccc2Cl)cc(=O)[nH]1)Nc1ccc(Cl)c(Cl)c1 | ≥ 84.6 µM |  | 19.6 µM | > 19.6 µM
3 | O=C(CSc1nc(Cc2c(Cl)cccc2Cl)cc(=O)[nH]1)Nc1ccc(F)c(Cl)c1 | > 264 µM | < 1 | > 264 µM | > 264 µM
4 | COc1ccc(NC(=O)CSc2nc(Cc3c(Cl)cccc3Cl)c(C)c(=O)[nH]2)cc1 | 2.74 µM | 4 | 10.8 µM | > 10.8 µM
5 | O=C(CSc1nc(Cc2c(Cl)cccc2Cl)cc(=O)[nH]1)Nc1ccc([N+](=O)[O-])cc1 | 2.07 µM | > 130 | > 269 µM | > 269 µM
6 | COc1ccc(NC(=O)CSc2nc(Cc3c(Cl)cccc3Cl)cc(=O)[nH]2)cc1OC | 4.48 µM | 28 | 166 µM | > 166 µM
7 | Cc1c(Cc2c(Cl)cccc2Cl)nc(SCC(=O)Nc2ccc(F)c(F)c2)[nH]c1=O | 0.69 µM | > 387 | > 266 µM | > 266 µM
8 | Cc1ccc(NC(=O)CSc2nc(Cc3c(Cl)cccc3Cl)cc(=O)[nH]2)cc1 | 0.88 µM | ≥ 54 | ≥ 47.4 µM | > 47.4 µM
9 | Cc1c(Cc2c(Cl)cccc2Cl)nc(SCC(=O)Nc2ccc(Br)cc2)[nH]c1=O | 0.18 µM | > 1330 | > 244 µM | > 244 µM
10 | COc1ccc(NC(=O)CSc2nc(Cc3c(Cl)cccc3Cl)cc(=O)[nH]2)cc1 | 0.92 µM | 28 | 25.5 µM | > 25.2 µM
11 | Cc1c(Cc2c(Cl)cccc2Cl)nc(SCC(=O)Nc2ccc(Cl)cc2)[nH]c1=O | 0.32 µM | > 836 | > 267 µM | > 267 µM
12 | COc1ccc(NC(=O)CSc2nc(Cc3c(Cl)cccc3Cl)c(C)c(=O)[nH]2)cc1OC | 1.45 µM | > 175 | > 253 µM | > 253 µM
13 | O=C(CSc1nc(Cc2c(Cl)cccc2Cl)cc(=O)[nH]1)Nc1ccc(Br)cc1 | 0.74 µM | 31 | 22.8 µM | > 22.8 µM
14 | Cc1c(Cc2c(Cl)cccc2Cl)nc(SCC(=O)Nc2ccc([N+](=O)[O-])cc2)[nH]c1=O | 0.99 µM | > 264 | > 261 µM | ≥ 45.8 µM
15 | Cc1c(Cc2c(Cl)cccc2Cl)nc(SCC(=O)Nc2ccc(F)c(Cl)c2)[nH]c1=O | ≥ 41.1 µM | ≥ 1 | > 257 µM | > 257 µM
16 | Cc1c(Cc2c(Cl)cccc2Cl)nc(SCC(=O)Nc2ccc(Cl)c(Cl)c2)[nH]c1=O | ≥ 2.82 µM | ≥ 88 | > 248 µM | > 248 µM
17 | O=C(CSc1nc(Cc2c(Cl)cccc2Cl)cc(=O)[nH]1)Nc1ccc(Cl)cc1 | 0.95 µM | 23 | 24.8 µM | > 24.8 µM
